# Screening data deposited in PubChem by Johns Hopkins Ion Channel Center.
# Most compounds without a hit are left out; they make up all but 2.3% or so of the library.
# TRPC6 inhibitor: mouse TRPC6 channel inhibitors, primary screen, cell-based, HEK293, membrane potential dye; Short transient receptor potential channel 6 (Mus musculus), Q61143; ACh-evoked depolarization; active compounds read low; B-score at 10 µM; actives 1.1% (n = 310,000); AID 2553, 2010;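 active means B-score under library mean minus 3 SD, initial fluorescence not abnormally high, positive integrated signal ratio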;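 further: B-score derived from integrated fluorescence ratio over the kinetic read; more negative B-score means stronger inhibition of depolarization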
# Target sequence (Q61143 whole entry, looked up): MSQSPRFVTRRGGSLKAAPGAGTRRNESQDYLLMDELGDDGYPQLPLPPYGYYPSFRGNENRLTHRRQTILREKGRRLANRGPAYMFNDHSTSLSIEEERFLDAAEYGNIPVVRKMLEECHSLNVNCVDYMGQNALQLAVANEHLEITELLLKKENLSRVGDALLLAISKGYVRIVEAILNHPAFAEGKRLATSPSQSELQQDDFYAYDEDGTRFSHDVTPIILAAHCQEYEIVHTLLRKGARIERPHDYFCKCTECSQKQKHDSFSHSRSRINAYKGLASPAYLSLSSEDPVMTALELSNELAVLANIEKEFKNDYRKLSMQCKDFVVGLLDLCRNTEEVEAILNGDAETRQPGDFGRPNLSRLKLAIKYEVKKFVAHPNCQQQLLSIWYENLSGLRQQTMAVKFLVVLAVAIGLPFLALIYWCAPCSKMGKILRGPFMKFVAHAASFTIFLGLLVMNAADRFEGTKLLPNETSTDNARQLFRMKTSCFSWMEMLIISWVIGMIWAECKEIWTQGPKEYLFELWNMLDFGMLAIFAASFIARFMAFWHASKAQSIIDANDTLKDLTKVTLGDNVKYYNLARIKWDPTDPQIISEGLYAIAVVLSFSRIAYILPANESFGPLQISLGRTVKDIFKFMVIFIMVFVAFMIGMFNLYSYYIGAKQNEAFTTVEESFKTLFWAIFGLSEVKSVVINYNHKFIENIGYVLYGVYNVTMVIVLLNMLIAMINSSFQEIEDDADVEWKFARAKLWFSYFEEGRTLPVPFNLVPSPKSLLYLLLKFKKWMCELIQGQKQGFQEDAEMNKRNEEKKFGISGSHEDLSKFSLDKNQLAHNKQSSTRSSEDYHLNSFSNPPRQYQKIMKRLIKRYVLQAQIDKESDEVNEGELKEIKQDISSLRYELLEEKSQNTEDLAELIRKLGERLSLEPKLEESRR
# TRPC4 act: activators of mouse TRPC4 channel, primary screen, Fluo4 calcium, HEK293 TRPC4beta/mu-opioid cells; Short transient receptor potential channel 4 (Mus musculus), Q9QUQ5; Fluo4 calcium fluorescence; active compounds read high; B-score at 10 µM; actives 0.49% (n = 310,000); AID 2237, 2010;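 active means B-score above 5 SD of library B-scores, and initial fluorescence ratio not above library mean plus 5 SD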;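 further: positive B-score marks a calcium rise read as TRPC4 activation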
#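 Assay system: HEK293 stable line with TRPC4beta plus mu-opioid receptor. Times: dye 45 min RT, read 110 s. Measured by: kinetic Fluo4 calcium fluorescence. Measure: B score of integrated ratio. Controls: assay buffer as low control, maximal DAMGO as high control.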
# TRPC4 inh: inhibitors of mouse TRPC4 channel, primary screen, Fluo4 calcium, HEK293 TRPC4beta/mu-opioid cells; Short transient receptor potential channel 4 (Mus musculus), Q9QUQ5; DAMGO-evoked Fluo4 calcium flux; active compounds read low; B-score at 10 µM; actives 0.39% (n = 300,000);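 active means B-score over 3 SD under the library average, no early fluorescence shift, positive overall ratio signal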
#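 Assay system: Stable TRPC4beta/mu-opioid receptor HEK293 cells | Reagent: DAMGO in two steps, submaximal then maximal | Compound dosing: Single concentration per test compound | Signal: Fluo4 Ca2+ flux fluorescence | Evaluation: Per-well B score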
# TRPC6 activator: mouse TRPC6 channel activators, primary screen, cell-based, HEK293, membrane potential dye. Short transient receptor potential channel 6 (Mus musculus), Q61143. actives 0.13% (n = 310,000). B-score at 10 µM. AID 2550, 2010. HEK293-TRPC6 membrane potential dye fluorescence; active compounds read high;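 active means B-score of the integrated fluorescence ratio above library mean plus 3 SD, and starting fluorescence ratio within library mean plus 5 SD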;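 further: higher score means more depolarization so channel activation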
# TRPC4 PAM: positive allosteric modulators of TRPC4, primary screen, cell-based, mouse TRPC4beta, HEK293 mu-opioid, Fluo-4 calcium | Short transient receptor potential channel 4 (Mus musculus), Q9QUQ5 | DAMGO EC20, Fluo-4 Ca2+ flux; active compounds read high | B-score at 10 µM | actives 0.42% (n = 310,000);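 active means B-score of calcium response area above 5 SD of library B-scores, with initial fluorescence ratio within 5 SD of library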;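 further: B-score of integrated fluorescence ratio over time as area under calcium response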
# TRPC4 sel inh 2: second selectivity test of TRPC6 inhibitors: effect on mouse TRPC4; shares compounds with TRPC6 inhibitor; HEK293 TRPC4/MOR, membrane potential dye fluorescence; channel activated by saturating DAMGO dose; inhibition, % at 10 µM; actives 42% (n = 920);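 active means compounds whose fluorescence signal differed from control wells by over 3 SD, either direction, in both duplicate plates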
# TRPC4 spec: mouse TRPC4 modulation by TRPC6 hits, confirmation, selectivity assay for TRPC6 inhibitor project, cell-based, HEK293 TRPC4/mu-opioid, membrane potential dye; shares compounds with TRPC6 inhibitor; membrane potential fluorescence; activity change, negative = inhibition, % at 10 µM; actives 61% (n = 920);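 active means rise or fall in signal beyond 3 SD of buffer-only wells in both replicate plates, either sign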;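 further: integrated kinetic ratio of fluorescence range over baseline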
# HEK293 MPD ctr 2-1: nonspecific membrane potential effects, parental HEK293, confirmation, counter-screen for TRPC6 inhibitor project, cell-based, second counter screen; actives 31% (n = 920); parental HEK293 membrane potential dye fluorescence; maximal acetylcholine challenge after compound addition; shares compounds with TRPC6 inhibitor; signal change vs control, % at 10 µM;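 active means membrane potential signal moving either way by over 3 SD of the maximum-effect control, in both duplicate plates, meaning non-specific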
# HEK293 MPD ctr-1: membrane potential modulation in parental HEK293, confirmation, counter-screen for TRPC6 inhibitor project, cell-based. shares compounds with TRPC6 inhibitor. parental HEK293 membrane potential dye fluorescence. membrane potential signal change, % at 10 µM. actives 60% (n = 920);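 active means membrane potential signal shifting up or down by more than 3 SD of buffer-only wells, on both duplicate plates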
# HEK293 MPD ctr-2: parental HEK293 membrane potential modulation, confirmation, counter-screen for TRPC6 modulator project, cell-based. shares compounds with TRPC6 inhibitor. membrane potential dye fluorescence. membrane potential signal change, % at 10 µM. actives 51% (n = 2,400);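 active means membrane potential signal moves up or down beyond 5 SD from buffer-only wells, on both duplicate plates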
# HEK293 MPD ctr 2-2: parental HEK293 nonspecific activity of TRPC6 modulators, second screen; membrane potential dye fluorescence; after compound, maximal acetylcholine stimulation; actives 14% (n = 2,400); shares compounds with TRPC6 inhibitor; inhibition, % at 10 µM;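 active means membrane potential signal drops by more than 5 SD from the mean control signal, in both duplicate plates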;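 further: plate controls were acetylcholine ECmax control wells for no effect and buffer only wells for full effect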
# TRPC4/MOR mod: TRPC4 modulation by TRPC6 hit compounds, confirmation, selectivity assay for TRPC6 modulator project, cell-based, HEK293 TRPC4/mu-opioid, membrane potential dye, mouse; shares compounds with TRPC6 inhibitor; membrane potential fluorescence; percent change from control (negative = decrease, positive = increase), % at 10 µM; actives 69% (n = 2,400); AID 488927, 2010;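 active means membrane potential signal moved up or down beyond 5 SD of buffer control wells, in both duplicate plates, actives on both sides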;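 further: plate controls were assay buffer wells for no effect and DAMGO maximal-effect wells for full effect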
# TRPC4/MOR inh 2: second check of whether TRPC6 modulators also affect mouse TRPC4. HEK293 TRPC4/mu-opioid, membrane potential dye fluorescence; stimulated with maximal-effect DAMGO. AID 488928. actives 55% (n = 2,400). shares compounds with TRPC6 inhibitor. inhibition, % at 10 µM;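 active means drop in membrane potential signal beyond 5 SD of the control wells in both duplicate plates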;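 further: TRPC4 counter screen for TRPC6 hits run under conditions tuned for TRPC6 not TRPC4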
# TRPC6 inh conf: mouse TRPC6 channel inhibitors, confirmation, HEK293 cells, membrane potential dye, duplicate; AID 488960, 2010; inhibition, % at 10 µM; actives 43% (n = 3,300); ACh-evoked depolarization; shares compounds with TRPC6 inhibitor;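 active means fluorescence ratio falls more than 5 SD below the full-stimulation control mean, in both duplicate runs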;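 further: integrated fluorescence ratio of peak minus minimum over baseline after agonist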
# TRPC6 act conf: mouse TRPC6 channel activators, confirmation, HEK293 cells, membrane potential dye, duplicate. shares compounds with TRPC6 inhibitor. HEK293-TRPC6 membrane potential dye fluorescence, FDSS. activation, % at 10 µM. actives 11% (n = 2,800). AID 488961, 2010;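 active means ratio signal rise beyond 5 SD above unstimulated control wells' mean, seen in both duplicate runs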;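 further: plate controls were buffer EC0 wells for no effect and acetylcholine ECmax response for full effect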
# * marks the source's active call; other numbers are inactive results; i = inactive; · = no result shown.
SMILES,TRPC6 inhibitor,TRPC4 act,TRPC4 inh,TRPC6 activator,TRPC4 PAM,HEK293 MPD ctr-2,HEK293 MPD ctr 2-2,TRPC4/MOR mod,TRPC4/MOR inh 2,TRPC6 inh conf,TRPC6 act conf,others
CCOC(=O)C1=C(COC(=O)c2cc(OC)c(OC)cc2[N+](=O)[O-])NC(=O)NC1C (stereo not given),i,i,i,i,i,·,·,·,·,·,·,
NS(=O)(=O)c1ccc(CCNCc2cc(Br)ccc2OCc2ccccc2F)cc1,-5.7*,i,i,i,i,i,i,i,88%*,56%*,i,
Cc1ccccc1OCC(O)CN1CCN(CCN2C(=O)c3cccc4cccc(c34)C2=O)CC1 (stereo not given),-5.2*,i,i,i,i,i,i,-18%*,82%*,59%*,i,
Cc1cc(C)nc(/N=C(\N)Nc2cc([N+](=O)[O-])ccc2C)n1,-7.1*,i,i,i,i,-166%*,i,-28%*,48%*,58%*,i,
O=C(c1ccc([N+](=O)[O-])cc1)N(Cc1ccc(Cl)cc1)N1C(=O)CCCC1=O,-16*,47*,i,17*,i,390%*,159%*,50%*,45%*,80%*,122%*,
Cc1onc(-c2c(Cl)cccc2Cl)c1C(=O)O/N=C(\C#N)c1c(Cl)cccc1Cl,i,i,i,i,i,·,·,·,·,·,·,
COc1cccc(OCc2cc(C(=O)N(Cc3ccccc3)CC3CC3)no2)c1,-5.2*,i,i,i,i,131%*,i,26%*,i,i,·,
CC(C)c1ccc(/C=C/C(=O)NC2CCCCC2)cc1,i,i,i,i,i,·,·,·,·,·,·,
COc1ccc(OC2CCN(S(=O)(=O)c3ccc(F)cc3)CC2)cc1,i,i,i,i,i,·,·,·,·,·,·,
CCN1CCN(c2nc3c(C)cccn3c(=O)c2/C=C(\C#N)S(=O)(=O)c2ccc(C)cc2)CC1,-5.1*,i,i,i,i,-77%*,i,-22%*,96%*,i,i,
COCCCNc1nc(-c2ccncc2)nc2ccccc12,i,i,i,i,i,·,·,·,·,·,·,
OC(CCN1CCCCC1)(c1ccccc1)c1ccccc1,-7.1*,i,i,i,i,·,·,·,·,74%*,·,TRPC4 sel inh 2=i;TRPC4 spec=17%*;HEK293 MPD ctr 2-1=-7.0%*;HEK293 MPD ctr-1=12%*
CC(C)(C)NC(=S)N/N=C\c1ccc(-c2ccc([N+](=O)[O-])cc2)o1,i,i,i,18*,16*,i,i,51%*,i,i,i,
O=C(COc1ccccc1F)NC12CC3CC(CC(C3)C1)C2,i,i,i,i,i,·,·,·,·,·,·,
N#Cc1ccc(NC(=O)Nc2ccc(Cl)cc2)cc1,i,i,i,i,i,·,·,·,·,·,·,
COC(=O)c1ccc(NC(=O)c2snnc2-c2ccccc2)cc1,-7.3*,i,i,i,i,·,·,·,·,93%*,·,TRPC4 sel inh 2=i;TRPC4 spec=i;HEK293 MPD ctr 2-1=i;HEK293 MPD ctr-1=i
CC1CCN(C(=O)CCC(=O)Nc2nnc(C3CCCCC3)s2)CC1,i,i,i,i,i,·,·,·,·,·,·,
O=C(c1ccc(F)cc1)N1CCN(c2cc(N3CCCCC3)c(F)cc2[N+](=O)[O-])CC1,-10*,i,·,i,i,·,·,·,·,i,i,TRPC4 sel inh 2=i;TRPC4 spec=i;HEK293 MPD ctr 2-1=i;HEK293 MPD ctr-1=i
N#Cc1nc(Cc2cccc3ccccc23)oc1NCCN1CCCCC1,-5.2*,i,i,i,i,106%*,i,10%*,63%*,i,·,
COc1ccccc1N1CCN(C2CCCN(Cc3ccc(Cl)cc3)C2)CC1 (stereo not given),i,i,i,i,i,·,·,·,·,·,·,
Cc1ccnc2c1ccc1ccccc12,-6.5*,i,i,i,i,i,i,i,i,i,i,
CCN1CCN(C(=O)c2cc(COc3ccc(F)cc3F)on2)[C@@H](C)C1=O,i,i,i,i,i,·,·,·,·,·,·,
